# Measured values collected from several papers.
# Lines come from different studies, so protocols differ.
# Target: Inhibitor of nuclear factor kappa-B kinase subunit alpha (CHUK, Homo sapiens, UniProt O15111)
# Residues used in one study (O15111 1-745): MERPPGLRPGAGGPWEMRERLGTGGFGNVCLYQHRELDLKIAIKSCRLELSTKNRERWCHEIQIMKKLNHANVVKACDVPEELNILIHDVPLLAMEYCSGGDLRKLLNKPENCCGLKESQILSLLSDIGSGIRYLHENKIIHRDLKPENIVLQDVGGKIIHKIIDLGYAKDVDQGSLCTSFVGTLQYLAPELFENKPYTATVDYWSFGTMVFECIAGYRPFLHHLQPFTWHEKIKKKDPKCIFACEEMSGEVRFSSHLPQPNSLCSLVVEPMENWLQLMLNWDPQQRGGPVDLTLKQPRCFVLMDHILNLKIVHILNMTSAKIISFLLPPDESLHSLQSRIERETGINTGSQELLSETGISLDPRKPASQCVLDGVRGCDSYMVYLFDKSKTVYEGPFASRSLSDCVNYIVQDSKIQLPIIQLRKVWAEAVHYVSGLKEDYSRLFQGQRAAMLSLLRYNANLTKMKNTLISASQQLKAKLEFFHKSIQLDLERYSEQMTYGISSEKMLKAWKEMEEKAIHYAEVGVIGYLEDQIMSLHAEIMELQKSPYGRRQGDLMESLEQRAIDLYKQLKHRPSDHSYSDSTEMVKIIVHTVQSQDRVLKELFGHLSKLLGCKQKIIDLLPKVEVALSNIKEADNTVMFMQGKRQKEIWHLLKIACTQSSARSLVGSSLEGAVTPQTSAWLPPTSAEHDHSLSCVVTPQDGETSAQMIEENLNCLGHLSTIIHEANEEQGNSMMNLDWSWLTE
Compound,test,conditions,endpoint,value
CN([C@@H]1CCc2c(CC(=O)O)c3ccccc3n2C1)S(=O)(=O)c1ccc(F)cc1,"cell-free assay, competition with immobilised ligand",1 µM,remaining binding,100%
Cc1cc(NC(=O)c2cccc3cc(-c4cccc5[nH]nc(N)c45)ccc23)ccc1F,"enzyme activity, inhibitor",0.1 µM,activity vs control,127%
Cc1ccc(C(=O)Nc2ccc(CN3CCN(C)CC3)c(C(F)(F)F)c2)cc1C#Cc1cnc2cccnn12,"enzyme activity, inhibitor",23.5 nM,remaining activity,19%
CNCc1ccc(-c2cc(-c3nc(-c4ccc(S(=O)(=O)C(C)C)cc4)cnc3N)on2)cc1,"enzyme activity, inhibitor",0.4 µM,inhibition,17%
CN(C(=O)c1ccccc1)c1cc(N(C)c2ccc3c(c2)CCc2ccc(C(=O)NCCN4CCOCC4)cc2C3=O)ccc1F,"cell-free assay, competition with immobilised ligand",1 µM,remaining binding,100%
CCCCNc1ncc2c(-c3ccc(F)cc3)nn(C[C@H]3CC[C@H](N)CC3)c2n1,"target engagement in cells, inhibitor, chemoproteomics",20 mM,inhibition,4.9%
CNC(=O)c1cc(Oc2ccc(NC(=O)Nc3ccc(Cl)c(C(F)(F)F)c3)cc2)ccn1,"enzyme activity, inhibitor",0.3 µM,inhibition,-10%
CSc1nc(C)c(-c2ccnc(Nc3ccc(N4CCOCC4)cc3)c2)[nH]1,"enzyme activity, inhibitor",10 µM,inhibition,48.8%
CC(C)c1ccc(NC(=O)c2cccs2)c(-c2nc3ccccc3[nH]c2=O)c1,"enzyme activity, inhibitor",1 µM,activity vs control,104%
CCN(CC)CCNC(=O)c1c(C)[nH]c(/C=C2\C(=O)Nc3ccc(F)cc32)c1C,"enzyme activity, inhibitor",10 µM,inhibition,52%
COc1cccc2c(NCc3ccccc3)nc(-n3c(N)nc4ccccc43)nc12,"target engagement in cells, inhibitor, chemoproteomics",20 mM,inhibition,8.5%
CC(C)(O)[C@H]1CC[C@H](Nc2ccc3ncc(-c4cccc(C(F)(F)F)c4)n3n2)CC1,"enzyme activity, inhibitor",1 µM,remaining activity,83.6%
C#Cc1cccc(Nc2ncnc3cc(OCCOC)c(OCCOC)cc23)c1,cell-free assay,0.5 µM,remaining signal,94.2%
CC(=O)N1CCC(c2ccc(C(=O)NC3=NCCN3)cc2C(F)(F)F)CC1,"cell-free assay, competition with immobilised ligand",1 µM,remaining binding,90%
COc1cc(Cl)c(C(=O)N[C@@H](CN[C@H]2CC[C@@H](N)CC2)Cc2ccc(C#N)cc2)cc1-c1ccc(CN[C@H](C)c2ccc(C)cc2)o1,"enzyme activity, inhibitor",1 µM,remaining activity,95%
NS(=O)(=O)c1cc(NC(=O)Cc2ccccc2)ccc1Oc1cccc(Cl)c1,"cell-free assay, competition with immobilised ligand",1 µM,remaining binding,63%
N#CCCc1ccc2c(c1)-c1[nH]c3ccc([N+](=O)[O-])cc3c1CC(=O)N2,cell-free assay,0.5 µM,remaining signal,105%
CN(C)C(=O)Cn1cc(-c2nc(C3(c4ccc(-c5cnc(N)nc5)cc4)CC3)no2)cn1,"cell-free assay, competition with immobilised ligand",1 µM,remaining binding,100%
O=C1NC(=O)c2cc(Nc3ccc(F)cc3)c(Nc3ccc(F)cc3)cc21,"cell-free assay, inhibitor",0.5 µM,remaining signal,99.2%
CC(=O)C1=C(C)N(c2cccc(C(F)(F)F)c2)C(=O)N[C@@H]1c1ccc(C#N)nc1,"cell-free assay, competition with immobilised ligand",1 µM,remaining binding,100%
CC(C)(C)c1nc(-c2cccc(NS(=O)(=O)c3c(F)cccc3F)c2F)c(-c2ccnc(N)n2)s1,"enzyme activity, inhibitor, radiometric",1 µM,remaining activity,97%
CCS(=O)(=O)c1cc2cc(C[C@@](O)(CC(C)(C)c3ccc(F)cc3C(N)=O)C(F)(F)F)[nH]c2cn1,"cell-free assay, competition with immobilised ligand",1 µM,remaining binding,95%
O=C(Nc1cnn(-c2csc(C(=O)NC3COC3)c2)c1)Nc1c(F)cccc1Cl,"enzyme activity, inhibitor",5 µM,remaining activity,108%
